# Published values gathered from unrelated publications.
# Compare with care: the assays were run in different laboratories.
# Target: Dual specificity protein kinase CLK1 (CLK1, Homo sapiens, UniProt P49759)
SMILES,observed,action,technique,tested at,quantity,value
Cn1cncc1[C@@](O)(COc1ccc(C#N)cc1-c1ccc(OC(F)(F)F)cc1)c1ccc(C#N)cc1,cell-free assay,,competition with immobilised ligand,1 µM,remaining binding,100%
Cc1nn(C)cc1-c1nc2c(N3CCN(Cc4ccc(Cl)cc4)CC3)c(Cl)cnc2[nH]1,binding,,competition with immobilised ligand,1 µM,remaining binding,63%
C#Cc1n[nH]c2c(-c3cn([C@@H](C)c4ccccn4)c(=O)[nH]c3=O)cc(F)cc12,enzyme activity,inhibitor,,0.1 µM,inhibition,4.1%
COc1ncccc1-c1cnn2ccc(N3CCN(C(=O)OC(C)C)CC3)nc12,binding,,competition with immobilised ligand,1 µM,remaining binding,81%
O=c1[nH]c2ccccc2n1C1CCN(Cc2ccc(-c3[nH]c4cc5ncnc5cc4nc3-c3ccccc3)cc2)CC1,cell-free assay,,,0.5 µM,remaining signal,109%
Nc1ncc(-c2nc(N3CCOCC3)nc(N3CCOCC3)n2)c(C(F)F)n1,binding,,competition with immobilised ligand,10 µM,remaining binding,58%
CC(C)(C)c1cc(C=C(C#N)C#N)cc(Br)c1O,enzyme activity,inhibitor,,0.5 µM,remaining activity,112%
Cn1cc(-c2cc(F)cc(N3CCn4c(cc5c4CCCC5)C3=O)c2CO)cc(Nc2ccc(N3CCN(C4COC4)CC3)cn2)c1=O,enzyme activity,inhibitor,,0.1 µM,inhibition,11%
COc1cc(Nc2ncc(F)c(Nc3ccc4c(n3)NC(=O)C(C)(C)O4)n2)cc(OC)c1OC,binding,,competition with immobilised ligand,10 µM,inhibition,92%
